{"source": "paper PMC12069899", "about": "(Acta Pharmaceutica Sinica. B, 2024)", "key": {"[1]": {"system": "rats (analgesic tolerance, CCI)", "experiment": "Chronic analgesic tolerance in CCI neuropathic pain", "type": "in vivo, rat"}, "[2]": {"system": "mice (conditioned place preference)", "experiment": "Conditioned place preference", "type": "in vivo, mouse", "details": "s.c.; morphine 10 mg/kg; P10581 2 μg/kg, 100 μL; n = 5", "how_it_was_run": "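Two-chamber boxes (20 × 20 × 20 cm), one with vertical black-white stripes and one with horizontal stripes. Conditioning training was repeated for 4 days. On Day 5, 24 h after the final dose, mice were placed in the central chamber with free access to both chambers for 15 min. Score = time on the drug-paired side postconditioning minus preconditioning. Dosing was blinded.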"}, "TRPV4 channel [3]": {"system": "TRPV4 channel", "experiment": "Analgesia in homozygous Trpv4−/− mice, CFA pain", "type": "in vivo, mouse", "details": "5 mg/kg, 2 h or 3 h post-injection; n = 4–5"}, "[4]": {"system": "rats (mechanical hyperalgesia induced by Carr.)", "experiment": "Randall–Selitto test, carrageenan inflammatory pain, peptide given i.d.", "type": "in vivo, Sprague–Dawley rat", "how_it_was_run": "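SD rats (180–220 g) received Carr. (1%, 5 μL) i.d. into the right hindpaw after baseline PWT. Test compound was given i.d. in 5 μL at the inflamed site 1.5 h after Carr. PWT was measured 2 h after dosing. AUC (g·min) was calculated per rat, and ΔPWT = PWT(post-drug) − PWT(pre-drug). Saline was the control. Dosing was blinded; mean ± SEM.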"}, "rats (thermal pain)": {"system": "rats (thermal pain)", "experiment": "Thermal laser test of hot pain", "type": "in vivo, rat", "details": "i.d. 1200 ng/kg, 5 μL; laser 52.5 ± 0.5 °C; n = 5"}, "rats (cold pain)": {"system": "rats (cold pain)", "experiment": "Cold plantar test", "type": "in vivo, rat", "details": "i.d. 1200 ng/kg, 5 μL; n = 5"}, "[5]": {"system": "stretch-activated cationic currents in mammalian astrocytes, cardiomyocytes, and the central nervous system", "details": "ref [23], [24], [25], [26]; cited from earlier work"}, "[6]": {"system": "rats (mechanical hyperalgesia and neuropathic pain)", "details": "ref [1], [27]; cited from earlier work"}, "Piezo1/Piezo2 channel": {"system": "Piezo1/Piezo2 channel", "details": "ref [63], [64]; cited from earlier work"}, "TRPC1 and TRPC6": {"system": "TRPC1 and TRPC6", "details": "MS channels in DRG neurons; ref [27]; cited from earlier work"}, "TRPV4 channel [7]": {"system": "TRPV4 channel", "experiment": "Whole-cell patch clamp, GSK101-evoked TRPV4 currents in HEK293", "type": "cell-based", "details": "GSK101 0.3 μmol/L, extracellular; ∼25 °C", "how_it_was_run": "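HEK293 cells were transiently transfected with TRPV4 by lipofection. Whole-cell voltage clamp was performed 24 h after transfection at ~25 °C; currents were filtered at 2 kHz and digitized at 10 kHz. Current was evoked by the TRPV4 activator GSK101, with GSK219 as the selective inhibitor. Test compound stock was freshly diluted in normal saline.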"}}, "note": "No end group written: not given here.", "data": [{"compound": "CN1CC[C@]23c4c5ccc(O)c4O[C@H]2[C@@H](O)C=C[C@H]3[C@H]1C5", "note": "[morphine]", "values": [{"measurement": "loss of anti-hyperalgesic effect on repeated injection", "setting": "[1]; i.d. 5 mg/kg twice a day, CCI", "value": "completely lost its anti-hyperalgesic effect from Day 4"}, {"measurement": "chronic tolerance after repeated injections", "setting": "[1]; i.d. twice a day, 9 days, from Day 8 after CCI, morphine 5 mg/kg, P10581 8 μg/kg", "value": "time-dependent decrease in PWT"}, {"measurement": "CPP preference score", "setting": "[2]", "value": "significantly increased CPP scores"}, {"measurement": "anti-hyperalgesic effect of morphine in WT vs. Trpv4-deficient mice", "setting": "TRPV4 channel [3]", "value": "equally effective in the anti-hyperalgesic effects among wild-type and Trpv4-deficient mice"}]}, {"compound": "GsMTx4 (GCLEFWWKCNPNDDKCCRPKLKCSKLFKLCNFSF; ends and bridges not checked; cysteine pairing not given here; UniProt Q7YT39 47-80, looked up)", "values": [{"measurement": "effect on PWT at low dose", "setting": "[4]; i.d. 0.6 μg/kg, 5 μL, n = 6", "value": "only a mild impact on PWT"}, {"measurement": "IC50 for anti-hyperalgesic effect (ΔPWT)", "setting": "[4]; i.d., 2 h after injection, Hill equation fit, n = 5 per group, mean ± SEM", "value": "689.3 ± 21.5", "unit": "ng/kg"}, {"measurement": "dose dependence of analgesic effect", "setting": "[4]; i.d., Fig. 1G", "value": "dose-dependent"}, {"measurement": "effect on paw withdrawal latency (PWL), hot pain", "setting": "rats (thermal pain)", "value": "did not change their PWL when compared to the saline group"}, {"measurement": "effect on PWL, cold pain", "setting": "rats (cold pain)", "value": "neither P10581 nor GsMTx4 at 1200 ng/kg (i.d. 5 μL) affected PWL following cold stimulus"}, {"measurement": "inhibition of stretch-activated cationic currents", "setting": "[5]", "value": "inhibit stretch-activated cationic currents"}, {"measurement": "reduction of mechanical hyperalgesia and neuropathic pain", "setting": "[6]", "value": "reduce mechanical hyperalgesia and neuropathic pain in rats"}, {"measurement": "channel sensitivity to GsMTx4", "setting": "Piezo1/Piezo2 channel", "value": "sensitive to GsMTx4"}, {"measurement": "channel sensitivity to GsMTx4", "setting": "TRPC1 and TRPC6", "value": "GsMTx4-sensitive"}]}, {"compound": "CC(C)C[C@H](NC(=O)c1cc2ccccc2s1)C(=O)N1CCN(C(=O)[C@H](CO)NS(=O)(=O)c2ccc(Cl)cc2Cl)CC1", "note": "[GSK101]", "values": [{"measurement": "activation of TRPV4 current", "setting": "TRPV4 channel [7]", "value": "robust increase in the currents"}]}]}
